Activity calls are given as the source filed them. The rule behind the calls is not given here.
Experiments:
MCF7 [1] = experiment: Selectivity ratio of IC50 for human MCF7 cells to IC50 for human RD cells; assay type: functional
Summary of the method: (§1)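 XTT viability: 1500–2000 cells/well plated by doubling time; compounds added after 24 h, then 72 h further culture without medium change. XTT reagent 4 h at 37 °C, absorbance read at 490 nm. IC50 is the concentration halving absorbance versus untreated cells; triplicate experiments. Ratio is MCF7 IC50 divided by IC50 in the named line.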

[2] = Cell cycle arrest in human T98G cells assessed as G1 phase accumulation at 1 uM after 24 hrs by propidium iodide staining based flow cytometry (reference value: 86.1 +/- 1.29%); assay type: functional
[3] = Antiproliferative activity against human MRC5-SV1 S40 cells after 72 hrs by XTT assay; assay type: functional, cell-based
Summary of the method: (§2)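 Cells plated at 1500–2000 per well by doubling time, treated after 24 h with a concentration series in six triplicate wells, and incubated 72 h without a medium change. XTT reagent was then added for 4 h at 37 °C and absorbance read at 490 nm. IC50 is the concentration halving absorbance versus untreated cells. Experiments run in triplicate.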

[4] = Cell cycle arrest in human SK-N-AS cells assessed as S phase accumulation at 1 uM after 24 hrs by propidium iodide staining based flow cytometry (reference value: 21.3 +/- 1.14%); assay type: functional
[5] = Antiproliferative activity against human LAN1 cells after 72 hrs by XTT assay; assay type: functional, cell-based; settings: LAN1, 72 h; summary of the method: as §2
[6] = Cell cycle arrest in human NCI-H1299 cells assessed as G2/M phase accumulation at 1 uM after 24 hrs by propidium iodide staining based flow cytometry (reference value: 22.2 +/- 1.74%); assay type: functional
[7] = Induction of apoptosis in human NB-1 cells assessed as early apoptotic cells at 5 uM after 72 hrs by Annexin-V FITC/propidium iodide staining based flow cytometry (reference value: 3.2%); assay type: cell-based; settings: nb1, 72 h
[8] = Antiproliferative activity against human Kelly cells after 72 hrs by XTT assay; assay type: functional, cell-based; summary of the method: as §2
[9] = Cell cycle arrest in human NB1 hTERT cells assessed as G2/M phase accumulation at 1 uM after 72 hrs by propidium iodide staining based flow cytometry (reference value: 23.9%); assay type: functional
MCF7 [10] = experiment: Selectivity ratio of IC50 for human MCF7 cells to IC50 for human T98G cells; assay type: functional; summary of the method: as §1
A549 = experiment: Induction of apoptosis in human A549 cells assessed as early apoptotic cells at 5 uM after 72 hrs by Annexin-V FITC/propidium iodide staining based flow cytometry (reference value: 1.3%); assay type: functional
[11] = Cell cycle arrest in human MCF7 cells assessed as G2/M phase accumulation at 1 uM after 24 hrs by propidium iodide staining based flow cytometry (reference value: 24.2 +/- 1.62%); assay type: functional
[12] = Induction of apoptosis in human NB1 hTERT cells assessed as late apoptotic cells at 5 uM after 72 hrs by Annexin-V FITC/propidium iodide staining based flow cytometry (reference value: 4.6%); assay type: functional
HeLa = experiment: Selectivity ratio of IC50 for human MCF7 cells to IC50 for human HeLa cells; assay type: functional; summary of the method: as §1
[13] = Cell cycle arrest in human NB-1 cells assessed as G2/M phase accumulation at 1 uM after 24 hrs by propidium iodide staining based flow cytometry (reference value: 21.2%); settings: nb1, 24 h
[14] = Cell cycle arrest in human MCF7 cells assessed as S phase accumulation at 1 uM after 144 hrs by propidium iodide staining based flow cytometry (reference value: 17.8%); assay type: functional
[15] = Cell cycle arrest in human RD cells assessed as S phase accumulation at 1 uM after 24 hrs by propidium iodide staining based flow cytometry (reference value: 14.4 +/- 0.92%); assay type: functional
SH-SY5Y = experiment: Disruption of beta-tubulin network in human SH-SY5Y cells assessed as pyknotic nuclei at 1 uM after 24 hrs by DAPI staining based immunofluorescence microscopic analysis; assay type: cell-based
Summary of the method: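 Cells seeded on glass coverslips (1 x 10^5/well), treated 24 h, fixed in 4% paraformaldehyde 15 min, permeabilized with 0.5% Triton X-100, blocked in 5% BSA/PBS, stained overnight at 4 °C with anti-β-tubulin (1:200) then fluorescent secondary antibody; nuclei counterstained with DAPI; microtubule organization and nuclear morphology examined by fluorescence microscopy.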

[16] = Cell cycle arrest in human NB-1 cells assessed as G1 phase accumulation at 1 uM after 24 hrs by propidium iodide staining based flow cytometry (reference value: 75%); settings: nb1, 24 h
[17] = Cell cycle arrest in human NB-1 cells assessed as G1 phase accumulation at 1 uM after 72 hrs by propidium iodide staining based flow cytometry (reference value: 81.7%); settings: nb1, 72 h
[18] = Cell cycle arrest in human HeLa cells assessed as S phase accumulation at 1 uM after 8 hrs by propidium iodide staining based flow cytometry (reference value: 19.2%); assay type: functional
[19] = Cell cycle arrest in human SH-SY5Y cells assessed as S phase accumulation at 1 uM after 24 hrs by propidium iodide staining based flow cytometry (reference value: 14.3 +/- 1.52%); assay type: functional
[20] = Cell cycle arrest in human NB1 hTERT cells assessed as sub G1 phase accumulation at 1 uM after 48 hrs by propidium iodide staining based flow cytometry relative to control; assay type: functional
[21] = Cell cycle arrest in human NB-1 cells assessed as S phase accumulation at 1 uM after 48 hrs by propidium iodide staining based flow cytometry (reference value: 1.7%); settings: nb1, 48 h
[22] = Cell cycle arrest in human MCF7 cells assessed as G2/M phase accumulation at 1 uM treated for 24 hrs followed by compound washout measured after 24 hrs by propidium iodide staining based flow cytometry (reference value: 26.4%); assay type: functional
[23] = Cell cycle arrest in human SK-N-AS cells assessed as G1 phase accumulation at 1 uM after 24 hrs by propidium iodide staining based flow cytometry (reference value: 51.5 +/- 1.39%); assay type: functional
[24] = Cell cycle arrest in human NB-1 cells assessed as S phase accumulation at 1 uM after 24 hrs by propidium iodide staining based flow cytometry (reference value: 3.8%); settings: nb1, 24 h
[25] = Cell cycle arrest in human SH-SY5Y cells assessed as G1 phase accumulation at 1 uM after 24 hrs by propidium iodide staining based flow cytometry (reference value: 59.6 +/- 1.94%); assay type: functional
[26] = Cell cycle arrest in human NB1 hTERT cells assessed as G1 phase accumulation at 1 uM after 24 hrs by propidium iodide staining based flow cytometry (reference value: 52.3%); assay type: functional
[27] = Cell cycle arrest in human NB1 hTERT cells assessed as G1 phase accumulation at 1 uM after 48 hrs by propidium iodide staining based flow cytometry (reference value: 62.5%); assay type: functional
[28] = Induction of apoptosis in human NB1 hTERT cells assessed as early apoptotic cells at 5 uM after 72 hrs by Annexin-V FITC/propidium iodide staining based flow cytometry (reference value: 0.6%); assay type: functional
[29] = Cell cycle arrest in human NCI-H1299 cells assessed as G1 phase accumulation at 1 uM after 48 hrs by propidium iodide staining based flow cytometry (reference value: 81%); assay type: functional
[30] = Cell cycle arrest in human T98G cells assessed as S phase accumulation at 1 uM after 24 hrs by propidium iodide staining based flow cytometry (reference value: 5.1 +/- 0.82%); assay type: functional

Cc1[nH]c2c(c1-c1nnc(-c3ccccc3)o1)Cc1ccccc1-2
Ratio IC50 (MCF7 [1]): 28 - 34 | Activity [2]: 11.1% | IC50 [3]: 0.13 µM | Activity [4]: 9.9% | IC50 [5]: 0.38 µM | Activity [6]: 74.6% | Activity [7]: 4.2% | IC50 [8]: 0.25 µM | Activity [9]: 20.8% | Ratio IC50 (MCF7 [10]): 28 - 34 | Activity (A549): 11% | Activity [11]: 59.5 to 78.1% | Activity [12]: 13.2% | Ratio IC50 (HeLa): 28 - 34 | Activity [13]: 23.8% | Activity [14]: 5.6% | Activity [15]: 10.6% | Activity (SH-SY5Y): Active | Activity [16]: 73% | Activity [17]: 77.6% | Activity [18]: 22.2% | Activity [19]: 15.6% | Activity [20]: 24.9% | Activity [21]: 2.4% | Activity [22]: 31.7% | Activity [23]: 10.8% | Activity [24]: 3.2% | Activity [25]: 24.8% | Activity [26]: 58.8% | Activity [27]: 41.1% | Activity [28]: 3.8% | Activity [29]: 34.3% | Activity [30]: 6.2%

Source: ChEMBL document CHEMBL3877293, “Synthesis and Antineoplastic Evaluation of Novel Unsymmetrical 1,3,4-Oxadiazoles” (J Med Chem, 2016)
